Values belong to the molecule of their own block, whether it stands above or below them.
Tests used:
[1] = PlasmaTC lowering was determined in standard-diet-fed cynomolgus monkeys after 16h of postdosing of at 5 mg/kg; format: functional, Cercopithecidae
In short: (§1)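 Cynomolgus monkeys on standard diet received oral dosing once daily for 7 days. Plasma TC was measured 16 h postdosing. Values are percent lowering at a stated dose (mg/kg), or ED50, the dose producing 50% TC lowering.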

[2] = PlasmaTC lowering was determined in standard-diet-fed cynomolgus monkeys after 16h of postdosing of at 1.25 mg/kg; format: functional, Cercopithecidae; in short: as §1
[3] = molecular target: T1, Microsomal triglyceride transfer protein large subunit (Homo sapiens, UniProt P55157); assay: (§2) In vitro inhibition of human microsomal triglyceride transfer protein in HepG2 cells using apoB secretion assay; format: cell-based
T1 sequence (P55157 whole entry): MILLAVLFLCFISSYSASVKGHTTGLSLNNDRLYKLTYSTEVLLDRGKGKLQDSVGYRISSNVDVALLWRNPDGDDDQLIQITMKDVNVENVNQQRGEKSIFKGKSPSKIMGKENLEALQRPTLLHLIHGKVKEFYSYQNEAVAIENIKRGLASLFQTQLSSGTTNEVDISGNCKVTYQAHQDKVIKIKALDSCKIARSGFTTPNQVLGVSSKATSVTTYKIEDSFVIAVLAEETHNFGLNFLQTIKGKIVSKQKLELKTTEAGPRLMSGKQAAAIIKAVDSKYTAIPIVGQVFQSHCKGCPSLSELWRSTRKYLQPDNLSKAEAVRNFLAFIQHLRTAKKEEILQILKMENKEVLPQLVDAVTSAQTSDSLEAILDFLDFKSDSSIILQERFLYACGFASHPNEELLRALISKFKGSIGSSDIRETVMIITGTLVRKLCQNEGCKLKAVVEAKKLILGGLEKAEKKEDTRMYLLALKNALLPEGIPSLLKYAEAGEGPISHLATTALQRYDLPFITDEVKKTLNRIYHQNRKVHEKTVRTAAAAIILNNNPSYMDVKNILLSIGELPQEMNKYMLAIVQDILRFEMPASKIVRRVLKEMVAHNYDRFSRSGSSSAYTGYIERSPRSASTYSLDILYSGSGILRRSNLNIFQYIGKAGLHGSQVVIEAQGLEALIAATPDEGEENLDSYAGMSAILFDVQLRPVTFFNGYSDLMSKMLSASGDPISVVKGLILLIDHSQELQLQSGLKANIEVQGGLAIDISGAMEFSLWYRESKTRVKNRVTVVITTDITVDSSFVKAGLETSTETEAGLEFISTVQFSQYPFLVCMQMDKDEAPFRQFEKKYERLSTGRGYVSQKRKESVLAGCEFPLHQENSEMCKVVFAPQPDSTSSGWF

[4] = molecular target: T1, Microsomal triglyceride transfer protein large subunit; assay: In vitro inhibition of human Microsomal Triglyceride Transfer Protein, (triglyceride transfer assay)
[5] = Dose required for 50% lowering of plasma TC in standard-diet-fed golden Syrian hamsters 16h postdosing.; format: functional
In short: (§3)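 Golden Syrian hamsters on standard diet were dosed orally once daily for 3 days. Plasma total cholesterol was measured 16 h after dosing. Values are percent TC lowering at a given dose (mg/kg), or ED50, the dose giving 50% plasma TC lowering.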

Mesocricetus auratus [6] = assay: TC lowering at 8 mg/kg was measured as % lowering of plasma TC in standard-diet-fed golden Syrian hamsters 16h postdosing.
[7] = TC lowering at dose was measured as % lowering of plasma TC in standard-diet-fed cynomolgus monkeys 16h postdosing.; format: functional, Cercopithecidae; in short: as §1
[8] = molecular target: T1, Microsomal triglyceride transfer protein large subunit; assay: In vitro inhibition of human Microsomal Triglyceride Transfer Protein (triglyceride transfer assay)
[9] = ED50 represents dose required for 50% lowering of plasma TC in standard-diet-fed golden Syrian hamsters 16h postdosing.; settings: Mesocricetus auratus
[10] = PlasmaTC lowering was determined in standard-diet-fed cynomolgus monkeys after 16h of postdosing of at 2.5 mg/kg; format: functional, Cercopithecidae; in short: as §1
Mesocricetus auratus [11] = assay: 50% lowering of plasma TC in standard-diet-fed golden Syrian hamsters 16h postdosing. 15 mg/kg required for
Mesocricetus auratus [12] = assay: PlasmaTC lowering was determined in standard-diet-fed after 16h of postdosing of at 15 mg/kg in golden Syrian hamsters
[13] = Dose required for 50% lowering of plasma TC in standard-diet-fed cynomolgus monkeys 16h postdosing.; format: functional; settings: Cercopithecidae; in short: as §1
[14] = PlasmaTC lowering was determined in standard-diet-fed cynomolgus monkeys after 16h of postdosing of at 1 mg/kg; format: functional, Cercopithecidae; in short: as §1
[15] = PlasmaTC lowering was determined in standard-diet-fed cynomolgus monkeys after 16h of postdosing of at 0.3 mg/kg; format: functional, Cercopithecidae; in short: as §1
[16] = PlasmaTC lowering was determined in standard-diet-fed cynomolgus monkeys after 16h of postdosing of at 0.1 mg/kg; format: functional, Cercopithecidae; in short: as §1
[17] = PlasmaTC lowering was determined in standard-diet-fed cynomolgus monkeys after 16h of postdosing at 10 mg/kg; format: functional, Cercopithecidae; in short: as §1
[18] = molecular target: T1, Microsomal triglyceride transfer protein large subunit; assay: In vitro inhibition of human microsomal triglyceride transfer protein using triglyceride transfer assay
[19] = Dose required for 50% lowering of plasma TC in standard-diet-fed cynomolgus monkeys; format: functional; settings: Cercopithecidae; in short: as §1
[20] = Dose required for 50% lowering of plasma TC in standard-diet-fed golden Syrian hamsters 16h postdosing; format: functional; in short: as §3
[21] = PlasmaTC lowering was determined in standard-diet-fed cynomolgus monkeys after 16h of postdosing at 1.25 mg/kg; format: functional, Cercopithecidae; in short: as §1
[22] = molecular target: T1, Microsomal triglyceride transfer protein large subunit; assay: as §2; format: functional, cell-based
[23] = PlasmaTC lowering was determined in standard-diet-fed cynomolgus monkeys after 16h of postdosing at 2.5 mg/kg; format: functional, Cercopithecidae; in short: as §1
[24] = PlasmaTC lowering was determined in standard-diet-fed cynomolgus monkeys after 16h of postdosing at 5 mg/kg; format: functional, Cercopithecidae; in short: as §1

SMILES: CC(C)c1nc2c(NC(=O)c3ccccc3-c3ccc(C(F)(F)F)cc3)cccc2n1CCCCC1(C(=O)NCC(F)(F)F)c2ccccc2-c2ccccc21
- IC50 [3]: 0.06 nM
- IC50 [4]: 4 nM
- TC lowering (Mesocricetus auratus [6]): -60%
- TC lowering [7]: -39%

SMILES: O=C(Nc1cccc2c1ncn2CCCCC1(C(=O)NCC(F)(F)F)c2ccccc2-c2ccccc21)c1ccccc1-c1ccc(C(F)(F)F)cc1
- TC lowering [1]: -52%
- IC50 [8]: 5 nM
- ED50 [9]: 12 mg/kg
- IC50 [3]: 0.24 nM
- TC lowering [10]: -19%

SMILES: CCCc1nc2c(NC(=O)c3ccccc3-c3ccc(C(F)(F)F)cc3)cccc2n1CCCCC1(C(=O)NCC(F)(F)F)c2ccccc2-c2ccccc21
- TC lowering (Mesocricetus auratus [11]): -44%
- IC50 [4]: 2 nM

SMILES: O=C(Nc1cccc2c1ncn2CCCC1(C(=O)NCC(F)(F)F)c2ccccc2-c2ccccc21)c1ccccc1-c1ccc(C(F)(F)F)cc1
- IC50 [4]: 10 nM
- TC lowering (Mesocricetus auratus [12]): -11%

SMILES: O=C(NC1CCN(CCCCC2(C(=O)NCC(F)(F)F)c3ccccc3-c3ccccc32)CC1)c1ccccc1-c1ccc(C(F)(F)F)cc1 [LOMITAPIDE]
- TC lowering [17]: -88%
- IC50 [18]: 8 nM
- ED50 [19]: 2 mg/kg
- ED50 [20]: 2.3 mg/kg
- TC lowering [21]: -35%
- IC50 [22]: 0.8 nM
- TC lowering [23]: -65%
- TC lowering [24]: -74%

Continued, in another order:

- IC50 [3]: 0.15 nM
- IC50 [4]: 1 nM
SMILES: Cc1nc2c(NC(=O)c3ccccc3-c3ccc(C(F)(F)F)cc3)cccc2n1CCCCC1(C(=O)NCC(F)(F)F)c2ccccc2-c2ccccc21
- TC lowering [1]: -80%
- TC lowering [2]: -51%
- ED50 [5]: 2.5 mg/kg

- IC50 [3]: 0.03 nM
- IC50 [4]: 1 nM
SMILES: Cc1ccc2c(nc(C)n2CCCCC2(C(=O)NCC(F)(F)F)c3ccccc3-c3ccccc32)c1NC(=O)c1ccccc1-c1ccc(C(F)(F)F)cc1
- ED50 [13]: 0.38 mg/kg
- TC lowering [14]: -76%
- TC lowering [15]: -43%
- TC lowering [2]: -83%
- TC lowering [16]: -28%
- ED50 [5]: 0.28 mg/kg

- IC50 [3]: 0.02 nM
- IC50 [4]: 1 nM
SMILES: Cc1ccc2c(ncn2CCCCC2(C(=O)NCC(F)(F)F)c3ccccc3-c3ccccc32)c1NC(=O)c1ccccc1-c1ccc(C(F)(F)F)cc1
- TC lowering [10]: -68%
- ED50 [5]: 3.8 mg/kg
